Laboratory results reported in ChEMBL document CHEMBL1146725, “Discovery and SAR of potent, orally available and brain-penetrable 5,6-dihydro-4H-3-thia-1-aza-benzo[e]azulen- and 4,5-dihydro-6-oxa-3-thia-1-aza-benzo[e]azulen derivatives as neuropeptide Y Y5 receptor antagonists” (Bioorg Med Chem Lett, 2004).
Values joined by “and” are separate entries in the source; they are usually repeats but may differ in a detail not shown here. Equal values may be shown once.

Tests used:
[1] = biological target: T1, Neuropeptide Y receptor type 5 (Homo sapiens, UniProt Q15761); assay: (§1) In vitro binding affinity against human neuropeptide Y5 receptor
T1 sequence (Q15761 whole entry): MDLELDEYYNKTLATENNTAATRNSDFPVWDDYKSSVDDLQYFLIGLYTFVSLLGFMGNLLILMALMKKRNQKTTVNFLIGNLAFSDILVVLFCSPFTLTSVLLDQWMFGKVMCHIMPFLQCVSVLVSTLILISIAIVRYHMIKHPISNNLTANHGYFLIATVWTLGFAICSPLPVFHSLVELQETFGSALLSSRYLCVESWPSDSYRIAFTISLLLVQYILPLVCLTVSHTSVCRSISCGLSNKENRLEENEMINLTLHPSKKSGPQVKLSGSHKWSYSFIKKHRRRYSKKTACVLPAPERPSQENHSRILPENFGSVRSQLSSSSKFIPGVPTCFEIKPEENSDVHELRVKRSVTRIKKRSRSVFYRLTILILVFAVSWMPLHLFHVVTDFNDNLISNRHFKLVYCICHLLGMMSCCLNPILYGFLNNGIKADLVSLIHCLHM

[2] = biological target: T1, Neuropeptide Y receptor type 5; assay: as §1; remark: listed apart in the source
In short: (§2)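 Reported as IC50 (nM), each value the mean of three separate experiments.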

[3] = (§3) Concentration (30 mg/kg, p.o.) in rat hypothalamus after 6 hours; format: ADME, organism-based; settings: hypothalamus, po
In short: (§4)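 Male rats (RA238), fasted overnight, given 30 mg/kg by oral gavage (5 mL/kg) in 20% Cremophore EL/water (w/w). Plasma and hypothalamus were sampled at 2 and 6 h post-dose and levels measured by LC-MS. Values are the mean of 3-6 animals per time point, as µg/mL plasma and µg/g hypothalamus.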

Rattus norvegicus [4] = assay: as §3; format: ADME, organism-based; settings: in vivo, po, 6 h; in short: as §4
Rattus norvegicus [5] = assay: (§5) Concentration (30 mg/kg, p.o.) in rat hypothalamus after 2 hours; format: ADME, organism-based; settings: in vivo, po, 2 h; in short: as §4
[6] = (§6) Concentration (30 mg/kg, p.o.) in rat plasma after 6 hours; format: ADME, organism-based; settings: plasma, po; in short: as §4
Rattus norvegicus [7] = assay: as §6; format: ADME, organism-based; settings: in vivo, po, 6 h; in short: as §4
[8] = as §5; format: ADME, organism-based; settings: hypothalamus, po; in short: as §4
[9] = Concentration (30 mg/kg, p.o.) in rat plasma after 2 hours; format: ADME, organism-based; settings: plasma, po; in short: as §4
[10] = biological target: T1, Neuropeptide Y receptor type 5; assay: In vitro binding affinity against human neuropeptide Y5 receptor measured as Ca+ response; in short: as §2

SMILES | IC50 [1] [µM] | other results
CCOC(=O)N1CCC(CNc2nc3c(s2)CCCc2ccc(F)cc2-3)CC1 | 0.004 | –
CN(CC(=O)N1CCC(CNc2nc3c(s2)CCOc2ccc(F)cc2-3)CC1)CC1CC1 | – | IC50 [2]: 0.018 µM
O=C(CNCC1CC1)N1CCC(CNc2nc3c(s2)CCCc2ccc(F)cc2-3)CC1 | 0.006 | –
O=C(CN1CCCCC1)N1CCC(CNc2nc3c(s2)CCCc2ccccc2-3)CC1 | 0.006 | –
COCC(=O)N1CCC(CNc2nc3c(s2)CCCc2ccc(F)cc2-3)CC1 | 0.002 | –
CCCN(C)CC(=O)N[C@H]1CC[C@H](CNc2nc3c(s2)CCCc2ccc(F)cc2-3)CC1 | 0.006 | –
CC(C)N1CCN(CC(=O)N[C@H]2CC[C@H](CNc3nc4c(s3)CCCc3ccc(F)cc3-4)CC2)CC1 | 0.21 | –
Cc1ccc2c(c1)-c1nc(NCC3CCN(C(=O)COC(C)C)CC3)sc1CCO2 | 0.021 | –
CN(C)C(=O)CCCCNc1nc2c(s1)CCCc1ccc(F)cc1-2 | 0.025 | –
CN(C)S(=O)(=O)NC[C@H]1CC[C@H](Nc2nc3c(s2)-c2ccccc2Sc2ccccc2-3)CC1 | 0.015 | –
O=C(CC1CC1)N[C@H]1CC[C@H](CNc2nc3c(s2)CCCc2ccc(F)cc2-3)CC1 | 0.006 | –
O=C(C1CC1)N1CCC(CNc2nc3c(s2)CCCc2ccc(F)cc2-3)CC1 | 0.002 | –
CC(=O)NC1CCN(CC(=O)Nc2nc3c(s2)CCCc2ccc(F)cc2-3)CC1 | 0.078 | –
O=C(CN1CCOCC1)N1CCC(CNc2nc3c(s2)CCCc2ccc(F)cc2-3)CC1 | 0.002 | –
CCOCC(=O)N1CCC(CNc2nc3c(s2)CCOc2ccc(F)cc2-3)CC1 | 0.028 | –
CN(C)CCCC(=O)N[C@H]1CC[C@H](CNc2nc3c(s2)CCCc2ccc(F)cc2-3)CC1 | 0.29 | –
CCCCC(=O)N[C@H]1CC[C@H](CNc2nc3c(s2)CCCc2ccc(F)cc2-3)CC1 | 0.006 | –
O=C(CCN1CCCCC1)N[C@H]1CC[C@H](CNc2nc3c(s2)CCCc2ccc(F)cc2-3)CC1 | 0.15 | –
CCCCC(=O)N1CCC(CNc2nc3c(s2)CCOc2cc(F)c(Cl)cc2-3)CC1 | 0.02 | –
O=C(CN1CCCCC1)N1CCC(CNc2nc3c(s2)CCOc2ccc(F)cc2-3)CC1 | – | IC50 [2]: 0.071 µM
COCC(=O)N1CCC(CNc2nc3c(s2)CCOc2ccc(F)cc2-3)CC1 | – | IC50 [2]: 0.037 µM
O=C1CC[C@H](C(=O)N2CCC(CNc3nc4c(s3)CCCc3ccc(F)cc3-4)CC2)O1 | 0.004 | –

SMILES | IC50 [1] [µM] | other results
CC(=O)N1CCC(CNc2nc3c(s2)CCOc2ccc(F)cc2-3)CC1 | – | IC50 [2]: 0.069 µM
O=C([C@H]1CCCO1)N1CCC(CNc2nc3c(s2)CCCc2ccc(F)cc2-3)CC1 | 0.002 | concentration at 6 h [3]: 670 ng/g; Concentration (Rattus norvegicus [4]): 0.67 µg/g; Concentration (Rattus norvegicus [5]): 0.86 µg/g and 2.44 µg/g; concentration at 6 h [6]: 220 ng/mL; Concentration (Rattus norvegicus [7]): 220 ng/mL
O=C(N[C@H]1CC[C@H](CNc2nc3c(s2)CCCc2ccc(F)cc2-3)CC1)C1CC1 | 0.006 | –
CC(=O)C1(c2ccccc2)CCC(CC(=O)Nc2nc3c(s2)CCCc2ccc(F)cc2-3)CC1 (stereo not given) | 0.015 | –
O=C([C@@H]1CCCO1)N1CCC(CNc2nc3c(s2)CCOc2ccc(F)cc2-3)CC1 | – | concentration at 6 h [3]: 640 ng/g; concentration at 2 h [8]: 5480 ng/g; concentration at 2 h [9]: 930 ng/mL; concentration at 6 h [6]: 140 ng/mL; IC50 [2]: 0.019 µM
COCCCNCC(=O)N1CCC(CNc2nc3c(s2)CCCc2ccc(F)cc2-3)CC1 | 0.015 | –
CC(C)C(=O)N1CCC(CNc2nc3c(s2)CCCc2ccc(F)cc2-3)CC1 | 0.002 | –
Fc1ccc(-c2csc(Nc3ccccc3)n2)cc1 | 1.6 | –
CN(CC(=O)N1CCC(CNc2nc3c(s2)CCCc2ccc(F)cc2-3)CC1)CC1CC1 | 0.003 | –
CC(C)C(=O)N1CCC(CNc2nc3c(s2)CCOc2cc(F)c(F)cc2-3)CC1 | 0.04 | –
CN(C)CC(=O)N[C@H]1CC[C@H](CNc2nc3c(s2)CCCc2ccc(F)cc2-3)CC1 | 0.081 | –
CN(C)CC(=O)N1CCC(CNc2nc3c(s2)CCCc2ccc(F)cc2-3)CC1 | 0.004 | –
COc1ccc2c(c1)-c1nc(NCC3CCN(C(=O)CCN4CCCCC4)CC3)sc1CCO2 | 2.46 | –
O=C(C1CCOC1)N1CCC(CNc2nc3c(s2)CCCc2ccc(F)cc2-3)CC1 (stereo not given) | 0.001 | concentration at 6 h [3]: 440 ng/g; concentration at 2 h [8]: 1220 ng/g; concentration at 2 h [9]: 540 ng/mL; concentration at 6 h [6]: 140 ng/mL
CC(=O)N1CCC(CNc2nc3c(s2)CCCc2ccc(F)cc2-3)CC1 | 0.002 | concentration at 6 h [3]: 290 ng/g; concentration at 2 h [8]: 3700 ng/g; IC50 [10]: 0.254 µM; concentration at 2 h [9]: 950 ng/mL; concentration at 6 h [6]: 70 ng/mL
CCOCC(=O)N1CCC(CNc2nc3c(s2)CCOc2ccc(C)cc2-3)CC1 | 0.018 | –
Nc1nc2c(s1)-c1ccccc1Sc1ccccc1-2 | 1.8 | –
COCCC(=O)N1CCC(CNc2nc3c(s2)CCOc2ccc(F)cc2-3)CC1 | – | IC50 [2]: 0.022 µM
COC(=O)N[C@H]1CC[C@H](CNc2nc3c(s2)CCCc2ccc(F)cc2-3)CC1 | 0.002 | –
O=C(CN1CCCCC1)N1CCC(CNc2nc3c(s2)CCCc2ccc(F)cc2-3)CC1 | 0.004 | concentration at 6 h [3]: 620 ng/g; concentration at 2 h [8]: 1170 ng/g; concentration at 2 h [9]: 240 ng/mL; concentration at 6 h [6]: 130 ng/mL
O=C(CNCC1CCCO1)N1CCC(CNc2nc3c(s2)CCCc2ccc(F)cc2-3)CC1 (stereo not given) | 0.006 | –
COCCNCC(=O)N1CCC(CNc2nc3c(s2)CCCc2ccc(F)cc2-3)CC1 | 0.002 | –

SMILES | IC50 [1] [µM] | other results
CCCCC(=O)N1CCC(CNc2nc3c(s2)CCOc2ccc(OC)cc2-3)CC1 | 0.017 | –
Cc1ccc2c(c1)-c1nc(NCC3CCN(C(=O)c4ccccn4)CC3)sc1CCO2 | 0.025 | –
O=C(N[C@H]1CC[C@H](CNc2nc3c(s2)CCCc2ccc(F)cc2-3)CC1)c1cccs1 | 0.015 | –
CC(C)C(=O)N1CCC(CNc2nc3c(s2)CCOc2cc(Cl)c(F)cc2-3)CC1 | 0.099 | –
O=C([C@H]1CCCO1)N1CCC(CNc2nc3c(s2)CCOc2ccc(F)cc2-3)CC1 | – | concentration at 6 h [3]: 1080 ng/g; concentration at 2 h [8]: 2440 ng/g; concentration at 2 h [9]: 970 ng/mL; concentration at 6 h [6]: 390 ng/mL; IC50 [2]: 0.005 µM
O=C(CN1CCCCC1)N1CCC(CNc2nc3c(s2)CCCc2ccc(Cl)cc2-3)CC1 | 0.007 | –
CCCCC(=O)N1CCC(CNc2nc3c(s2)CCOc2cc(F)c(F)cc2-3)CC1 | 0.038 | –
O=C(CN1CCOCC1)N1CCC(CNc2nc3c(s2)CCOc2ccc(F)cc2-3)CC1 | – | IC50 [2]: 0.041 µM
COC[C@@H]1CCCN1CC(=O)N1CCC(CNc2nc3c(s2)CCCc2ccc(F)cc2-3)CC1 | 0.003 | –
CN1CCN(CC(=O)N2CCC(CNc3nc4c(s3)CCCc3ccc(F)cc3-4)CC2)CC1 | 0.024 | –
Cc1ccc2c(c1)-c1nc(NCC3CCN(C(=O)[C@@H]4CCCO4)CC3)sc1CCO2 | 0.017 | –
O=C(CN1CCCCC1)N[C@H]1CC[C@H](CNc2nc3c(s2)CCCc2ccc(F)cc2-3)CC1 | 0.029 | –
CN(C)S(=O)(=O)NC[C@H]1CC[C@H](Nc2nc3c(s2)CCSc2ccc(F)cc2-3)CC1 | 0.003 | –
O=C1CCCN1[C@H]1CC[C@H](CNc2nc3c(s2)CCCc2ccc(F)cc2-3)CC1 | 0.005 | –
CS(=O)(=O)NC[C@H]1CC[C@H](Nc2nc(-c3ccc(F)cc3)cs2)CC1 | 0.023 | –
Cc1ccc2c(c1)-c1nc(NCC3CCN(C(=O)C(C)C)CC3)sc1CCO2 | 0.005 | concentration at 6 h [3]: 880 ng/g; concentration at 2 h [8]: 2420 ng/g; IC50 [10]: 0.061 µM; concentration at 2 h [9]: 840 ng/mL; concentration at 6 h [6]: 330 ng/mL
COCCC(=O)N1CCC(CNc2nc3c(s2)CCCc2ccc(F)cc2-3)CC1 | 0.002 | –
O=C(c1ccccc1F)N1CCC(CNc2nc3c(s2)CCCc2ccc(F)cc2-3)CC1 | 0.02 | –
CCCCC(=O)N1CCC(CNc2nc3c(s2)CCOc2ccc(C)cc2-3)CC1 | 0.007 | –
CC(C)C(=O)N1CCC(CNc2nc3c(s2)CCOc2cc(F)c(Cl)cc2-3)CC1 | 0.013 | –
